Data taken from article PMC3061052 (Nucleic Acids Research, 2010).
Changes are numbered by the printed parent chain. Entries after “also recorded” stand apart in the source; their conditions may differ.

Tests used:
[1] = target: T1, NpmA (wild-type) (Escherichia coli, UniProt A8C927); assay: ITC titration of wild-type NpmA with cofactor; assay type: binding
T1 sequence (A8C927 1-219): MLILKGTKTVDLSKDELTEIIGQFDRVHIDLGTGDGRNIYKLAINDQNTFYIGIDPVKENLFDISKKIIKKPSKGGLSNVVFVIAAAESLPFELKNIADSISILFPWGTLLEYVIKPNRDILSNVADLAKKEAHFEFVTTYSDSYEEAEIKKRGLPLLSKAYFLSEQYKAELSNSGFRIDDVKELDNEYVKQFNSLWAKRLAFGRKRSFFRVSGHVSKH

[2] = target: T2, NpmA D30A (Escherichia coli, UniProt A8C927, D30A); assay: ITC titration of NpmA D30A variant with cofactor; assay type: binding; conditions: 20°C
T2 sequence (A8C927 1-219 D30A): T1 sequence (A8C927 1-219) with D30A

[3] = target: T3, NpmA D55A (Escherichia coli, UniProt A8C927, D55A); assay: ITC titration of NpmA D55A variant with cofactor; assay type: binding; conditions: 20°C
T3 sequence (A8C927 1-219 D55A): T1 sequence (A8C927 1-219) with D55A

[4] = target: T4, NpmA E88A (Escherichia coli, UniProt A8C927, E88A); assay: ITC titration of NpmA E88A variant with cofactor; assay type: binding; conditions: 20°C
T4 sequence (A8C927 1-219 E88A): T1 sequence (A8C927 1-219) with E88A

[5] = target: T5, NpmA S195A (Escherichia coli, UniProt A8C927, S195A); assay: ITC titration of NpmA S195A variant with cofactor; assay type: binding; conditions: 20°C
T5 sequence (A8C927 1-219 S195A): T1 sequence (A8C927 1-219) with S195A

[6] = tested on: E. coli BL21(DE3)pLysS cells carrying recombinant pET-25b(+) vector with different npmA variants; assay: Kanamycin MIC dilution assay in cells carrying npmA variants; assay type: cell-based, Escherichia coli
Procedure, shortened: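 BL21(DE3)pLysS cells with pET-25b(+) npmA variants were grown overnight, diluted 100-fold in LB with ampicillin (100 mg/l) and chloramphenicol (34 mg/l), and grown to OD600 1. Cells were inoculated into the same medium with kanamycin at 0.5–1024 mg/l in twofold steps and incubated 18 h at 37°C. MIC was the lowest kanamycin concentration preventing visible growth.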

SMILES: Nc1ncnc2c1ncn2[C@@H]1O[C@H](CSCC[C@H](N)C(=O)O)[C@@H](O)[C@H]1O [AdoHcy, S-adenosylhomocysteine]
- N (ITC single site fit) for AdoHcy [1]: 1.0
- Kd for AdoHcy [2]: completely lost their ability to interact; also recorded: No binding
- Kd for AdoHcy [3]: completely lost their ability to interact; also recorded: No binding
- Kd for AdoHcy [4]: completely lost their ability to interact; also recorded: No binding

SMILES: C[S+](CC[C@H](N)C(=O)[O-])C[C@H]1O[C@@H](n2cnc3c(N)ncnc32)[C@H](O)[C@@H]1O (stereo partly shown) [AdoMet, S-adenosylmethionine]
- N (ITC single site fit) for AdoMet [1]: 1.1
- Kd ([1]; Kd for AdoMet, ITC, 20°C, no 30S subunit): 18 µM
- Kd for AdoMet [2]: completely lost their ability to interact; also recorded: No binding
- Kd for AdoMet [3]: completely lost their ability to interact; also recorded: No binding
- Kd for AdoMet [5]: complete loss of AdoMet binding; also recorded: No binding
- Kd for AdoMet [4]: completely lost their ability to interact; also recorded: No binding

SMILES: NC[C@H]1O[C@H](O[C@H]2[C@H](O)[C@@H](O[C@H]3O[C@H](CO)[C@@H](O)[C@H](N)[C@H]3O)[C@H](N)C[C@@H]2N)[C@H](O)[C@@H](O)[C@@H]1O [Kanamycin, kanamycin]
- Kanamycin MIC ([6]; Negative control (empty vector), 18 h at 37°C): 4 to 8 µg/mL
- Kanamycin MIC ([6]; cells expressing NpmA D30A): 8 µg/mL
- Kanamycin MIC ([6]; cells expressing NpmA D55A): 512 µg/mL
- kanamycin MIC compared to the wt NpmA ([6]; cells expressing NpmA D55A): 50%
- Kanamycin MIC ([6]; cells expressing NpmA E88A): 1024 µg/mL
- Kanamycin MIC ([6]; cells expressing NpmA F177A): 1024 µg/mL
- Kanamycin MIC ([6]; cells expressing NpmA K199A): 1024 µg/mL
- Kanamycin MIC ([6]; cells expressing NpmA P106A): 1024 µg/mL
- Kanamycin MIC ([6]; cells expressing NpmA R200A): 1024 µg/mL
- Kanamycin MIC ([6]; cells expressing NpmA R205A): 1024 µg/mL
- Kanamycin MIC ([6]; cells expressing NpmA S195A): 1024 µg/mL
- Kanamycin MIC ([6]; cells expressing NpmA T109A): 1024 µg/mL
- Kanamycin MIC ([6]; cells expressing NpmA W107A): 8 µg/mL
- Kanamycin MIC ([6]; cells expressing NpmA W197A): 8 µg/mL
- Kanamycin MIC ([6]; cells expressing NpmA-wt): 1024 µg/mL
